Bioassay records deposited in PubChem by The Scripps Research Institute Molecular Screening Center.
An excerpt weighted towards active compounds, which were near 1.7% of everything screened.
PP5 inh – inhibitors of human protein phosphatase 5 (PP5); 320,000 compounds, 0.18% hits; P53041; inhibition, % at 6.7 µM; purified PP5c, OMFP substrate fluorescence;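 active = inhibition above the campaign's mean inhibition across all tested compounds plus 3 SD, cut at about 9.5% in these data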
Target sequence (P53041 whole entry, looked up): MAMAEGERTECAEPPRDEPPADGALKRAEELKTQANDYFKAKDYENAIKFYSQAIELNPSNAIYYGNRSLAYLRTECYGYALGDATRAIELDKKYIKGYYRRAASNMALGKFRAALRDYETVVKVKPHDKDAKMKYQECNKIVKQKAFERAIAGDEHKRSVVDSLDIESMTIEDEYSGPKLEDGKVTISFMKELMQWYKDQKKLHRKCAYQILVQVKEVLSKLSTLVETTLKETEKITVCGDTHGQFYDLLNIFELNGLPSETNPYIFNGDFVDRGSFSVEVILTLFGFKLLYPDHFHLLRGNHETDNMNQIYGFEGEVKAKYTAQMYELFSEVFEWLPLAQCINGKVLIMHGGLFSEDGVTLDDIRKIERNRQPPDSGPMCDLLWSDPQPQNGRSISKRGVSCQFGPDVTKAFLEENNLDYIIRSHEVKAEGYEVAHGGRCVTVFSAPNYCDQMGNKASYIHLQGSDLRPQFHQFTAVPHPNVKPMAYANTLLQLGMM
EBNA-1 inh – blocks EBNA-1 binding to DNA | inhibition, % at 14.8 µM | 300,000 compounds, 0.34% hits | EBNA-1 DNA binding, fluorescence polarization; in the data active = inhibition above about 28%
PP1 inh – blocks human PP1-alpha phosphatase, a PP5 counter-screen. P62136. purified PP1alpha, OMFP fluorescence. inhibition, % at 6.7 µM. 320,000 compounds, 0.9% hits;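 active = inhibition above the mean inhibition of all tested compounds plus 3 SD, computed separately for each screening campaign, cut at about 15% in these data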
ZTA DNA inh – ZTA (EBV) inhibition in EBNA-1 counter-screen. P03206. ZTA-DNA binding, fluorescence polarization. inhibition, % at 11 µM. 320,000 compounds, 0.15% hits. AID 2234; in the data active = inhibition above about 33%
core dimer inh – HCV core protein dimerization inhibition; 300,000 compounds, 0.33% hits; inhibition, % at 5 µM; AID 1899; TR-FRET GST/Flag-core106 dimerization, 1536-well;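 active = inhibition above the mean of all tested compounds plus 3 SD, set per screening campaign, cut at about 45% in these data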
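System: GST-tagged and Flag-tagged HCV core protein residues 1-106 / Input: core106 proteins, GST 13.5 nM and Flag 17 nM / Buffer or medium: KF-containing HEPES buffer, pH 7.45, DTT, CHAPS, BSA / Probe or stimulus: Eu-anti-GST and XL665-anti-Flag labelled anti-tag antibodies / Schedule: 4 h, 22.5 °C incubation / Technique: TR-FRET 671 and 617 nm emission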
A number is an active result; i = inactive; nt = not tested or not shown.

SMILES	PP5 inh	EBNA-1 inh	PP1 inh	ZTA DNA inh	core dimer inh
Nc1c(S(=O)(=O)c2cccc(Cl)c2)c2nc3ccccc3nc2n1/N=C/c1ccc(O)c(O)c1	i	i	i	i	71
O=C(OCc1cc(=O)n2c(n1)sc1ccccc12)c1ccc(O)cc1	i	i	i	i	50
O=C(NCC1OCCc2ccccc21)c1ccc(NC(=O)c2ccc(Cl)cc2)cc1 (stereo not given)	i	32	i	i	i
CCOc1cc(CNCC2CCCO2)cc(Br)c1OCC(N)=O (stereo not given)	i	i	17	i	i
CCCOc1ccccc1-n1sc2c(c1=S)-c1cc(OC)cc3c1N(C(=O)C3=O)C2(C)C	i	i	17	i	i
COc1cc(OC)c(NC(=O)c2ccc3c(SCC(=O)O)c4c(nc3c2)CCCC4)cc1Cl	i	i	i	i	47
Cc1cc(-c2ccccc2)nc(Cl)c1C#N	i	i	i	i	i
O=C1S/C(=C/c2ccc(N3CCOCC3)o2)C(=O)N1Cc1ccc(F)cc1	i	i	i	i	i
C/C(=N\NC(=O)CNC(=O)c1cccc(F)c1)c1ccc2ccccc2c1	i	i	i	i	i
CN(C)c1ccc(-c2nn3c(-c4ccccc4Cl)nnc3s2)cc1	i	i	16	i	i
O=C(N/N=C/c1ccc([N+](=O)[O-])o1)c1cn(-c2ccccc2)nc1-c1ccc(Cl)cc1	i	i	i	i	46
NC(=O)CC(NC(=O)Cc1cccc2ccccc12)c1ccc(NC2CC3CCC2C3)c([N+](=O)[O-])c1 (stereo not given)	i	i	i	i	i
O=C(c1ccc2c(=O)n(Cc3ccc4c(c3)OCO4)c(=S)[nH]c2c1)N1CCCCC1	i	i	i	i	i
O=C(OCc1ccccc1)c1cn(-c2ccccc2)nc1-c1ccncc1	i	i	i	i	i
C=CCn1c2ccccc2c(=O)c2cc(C#Cc3ccsc3)ccc21	i	i	17	i	i
CC(=O)N1C(=O)N(C(C)=O)C2C1N(C)C(=O)N2C(C)=O (stereo not given)	i	i	i	i	i
Cc1cc(O)c(C=O)c2c1C(=O)Oc1c(CO)c(O)c3c(c1O2)C(O)OC3=O (stereo not given)	i	i	36	97	i
O=C1/C(=C/c2ccc(N3CCOCC3)o2)SC(=Nc2ccccc2)N1CCc1c[nH]c2ccccc12	i	i	34	i	i
CCN(CC)c1ccc(-c2sc(Nc3ccccc3)n[n+]2-c2ccc(F)cc2)cc1	i	i	17	i	i
CCC1=NN2C(=N)/C(=C/c3cc(C)n(Cc4ccccc4)c3C)C(=O)N=C2S1	i	i	16	i	i
Cc1cccc(Cn2cc(/C=C/[N+](=O)[O-])c3ccccc32)c1	i	i	17	i	i
O=C(Cc1n[nH]c(=O)[nH]c1=O)N/N=C/CCc1ccccc1	i	i	i	i	i
O=C(NCCCN1CCN(c2ccccc2F)CC1)C1CCC(=O)N1C1CCCC1 (stereo not given)	i	i	i	i	i
Cc1cccc(N2C(=O)C(O)=C(C(=O)c3cccs3)C2c2ccc(Cl)cc2)n1 (stereo not given)	i	i	17	i	i
O=[N+]([O-])/C=C/c1cn(Cc2ccc(Cl)cc2)c2ccccc12	i	i	16	i	i
SMILES	PP5 inh	EBNA-1 inh	PP1 inh	ZTA DNA inh	core dimer inh
Cc1ccc(C)c(S(=O)(=O)/N=C2\C=C(NS(=O)(=O)c3ccccc3)C(=O)c3ccccc32)c1	i	i	i	i	i
CC(=O)Nc1cc(OC(C)=O)c2nonc2c1OC(C)=O	i	i	60	70	i
O=C(N/N=C/c1ccco1)c1cccc(N2Cc3ccccc3C2)c1	i	i	i	i	63
CCC(C)c1ccc(NC(=S)NN2CCOCC2)cc1 (stereo not given)	i	i	i	i	i
CN(C)c1ccc(-c2sc(Nc3ccccc3)n[n+]2-c2ccc(F)cc2)cc1	i	i	i	i	i
O=C1CCC(=O)N1Cc1c(Cl)cccc1Cl	i	i	i	i	i
COCCCn1c(SCC(=O)N2CCc3ccccc32)nnc1-c1ccoc1C	i	i	i	i	55
CCCc1cc(=O)[nH]c(Nc2ccc(N3CCCCC3)cc2)n1	i	i	i	i	i
Cc1cccc(C)c1NC(=O)CN(C)C(=O)c1ccc(NS(=O)(=O)c2ccc3[nH]c(=O)[nH]c3c2)cc1	i	i	i	i	i
